These results are taken from ChEMBL document CHEMBL5038590, “Discovery of G Protein-Biased Ligands against 5-HT7R” (J Med Chem, 2021).

For assay [1], the target named is 5-hydroxytryptamine receptor 5A (Homo sapiens, UniProt P47898). The assay can be described thus: Binding affinity to 5-HT5AR (unknown origin). In short, it runs like this: (§1)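 Run by the NIMH Psychoactive Drug Screening Program as competition radioligand binding on crude membranes of cells expressing the recombinant receptor. Eleven dilutions (0.05 nM–50 μM, prepared at 5× assay concentration) were made in 50 mM Tris-HCl, 10 mM MgCl₂, 1 mM EDTA, pH 7.4. Incubation was 1.5 h at rt in the dark, followed by GF/B filtration (0.3% PEI) and scintillation counting. IC₅₀ was converted to Ki; at least triplicate.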

The target in assay [2] is 5-hydroxytryptamine receptor 1E (Homo sapiens, UniProt P28566). The assay can be described thus: Binding affinity to 5-HT1ER (unknown origin). In short, it runs like this: as §1
The target of assay [3] is T1, 5-hydroxytryptamine receptor 2C (Homo sapiens, UniProt P28335).
T1 sequence (P28335 whole entry): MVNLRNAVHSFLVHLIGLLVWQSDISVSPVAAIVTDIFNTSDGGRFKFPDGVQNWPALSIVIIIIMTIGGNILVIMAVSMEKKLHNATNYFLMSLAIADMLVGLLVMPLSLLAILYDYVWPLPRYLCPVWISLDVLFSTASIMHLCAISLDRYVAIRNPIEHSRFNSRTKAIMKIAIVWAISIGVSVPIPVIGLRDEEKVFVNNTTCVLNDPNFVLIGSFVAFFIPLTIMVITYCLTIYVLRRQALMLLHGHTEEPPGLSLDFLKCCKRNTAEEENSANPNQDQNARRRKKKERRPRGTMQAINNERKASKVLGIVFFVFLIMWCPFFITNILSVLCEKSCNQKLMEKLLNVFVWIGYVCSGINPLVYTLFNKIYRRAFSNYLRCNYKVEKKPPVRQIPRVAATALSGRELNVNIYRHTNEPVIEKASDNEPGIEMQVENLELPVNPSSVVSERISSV
Nature of the assay: Binding affinity to 5-HT2CR (unknown origin). In short, it runs like this: as §1

Assay [4] has as its target 5-hydroxytryptamine receptor 2B (Homo sapiens, UniProt P41595). Nature of the assay: Binding affinity to 5-HT2BR (unknown origin). In short, it runs like this:
as §1

Assay [5] has as its target T2, 5-hydroxytryptamine receptor 7 (Homo sapiens, UniProt P34969). The assay can be described thus: Agonist activity at 5-HT7R (unknown origin) transfected in HEK293 cells expressing tTA-dependent luciferase reporter and beta arrestin 2-TEV fusion gene assessed as beta arrestin recruitment incubated for 22 hrs by Tango assay. The assay is classed as functional, cell-based.

In assay [6] the target is 5-hydroxytryptamine receptor 6 (Homo sapiens, UniProt P50406). The assay can be described thus: Binding affinity to 5-HT6R (unknown origin). An outline of the steps: as §1
Assay [7] addresses 5-hydroxytryptamine receptor 2A (Homo sapiens, UniProt P28223). The assay can be described thus: Binding affinity to 5-HT2AR (unknown origin). In short, it runs like this:
as §1

The target of assay [8] is T2, 5-hydroxytryptamine receptor 7. Nature of the assay: Displacement of [3H] D-lysergic acid diethylamide from 5-HT7R (unknown origin) transfected in HEK293 cells incubated for 1.5 hrs by microbeta scintillation counter analysis. As to conditions: read-out: Ki; call rule not given here. The format is cell-based.
Assay [9] concerns the target T3, 5-hydroxytryptamine receptor 1A (Homo sapiens, UniProt P08908).
T3 sequence (P08908 whole entry): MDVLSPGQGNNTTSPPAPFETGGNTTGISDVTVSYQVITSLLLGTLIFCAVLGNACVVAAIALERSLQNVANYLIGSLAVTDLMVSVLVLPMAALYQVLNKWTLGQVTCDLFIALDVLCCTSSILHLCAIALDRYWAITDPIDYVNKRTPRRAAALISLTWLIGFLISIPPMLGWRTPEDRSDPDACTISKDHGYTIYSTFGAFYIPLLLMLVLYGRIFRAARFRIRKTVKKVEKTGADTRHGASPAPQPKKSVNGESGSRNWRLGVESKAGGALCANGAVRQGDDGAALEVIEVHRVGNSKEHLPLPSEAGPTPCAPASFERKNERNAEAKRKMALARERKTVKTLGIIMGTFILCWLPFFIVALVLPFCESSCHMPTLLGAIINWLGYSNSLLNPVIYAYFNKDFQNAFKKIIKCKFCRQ
The assay can be described thus: Binding affinity to 5-HT1AR (unknown origin). In short, it runs like this: as §1

The target of assay [10] is T2, 5-hydroxytryptamine receptor 7.
For assay [11], the target named is 5-hydroxytryptamine receptor 1B (Homo sapiens, UniProt P28222). The assay can be described thus: Binding affinity to 5-HT1BR (unknown origin). An outline of the steps: as §1
Assay [12] has as its target T4, 5-hydroxytryptamine receptor 3A (Homo sapiens, UniProt P46098).
T4 sequence (P46098 whole entry): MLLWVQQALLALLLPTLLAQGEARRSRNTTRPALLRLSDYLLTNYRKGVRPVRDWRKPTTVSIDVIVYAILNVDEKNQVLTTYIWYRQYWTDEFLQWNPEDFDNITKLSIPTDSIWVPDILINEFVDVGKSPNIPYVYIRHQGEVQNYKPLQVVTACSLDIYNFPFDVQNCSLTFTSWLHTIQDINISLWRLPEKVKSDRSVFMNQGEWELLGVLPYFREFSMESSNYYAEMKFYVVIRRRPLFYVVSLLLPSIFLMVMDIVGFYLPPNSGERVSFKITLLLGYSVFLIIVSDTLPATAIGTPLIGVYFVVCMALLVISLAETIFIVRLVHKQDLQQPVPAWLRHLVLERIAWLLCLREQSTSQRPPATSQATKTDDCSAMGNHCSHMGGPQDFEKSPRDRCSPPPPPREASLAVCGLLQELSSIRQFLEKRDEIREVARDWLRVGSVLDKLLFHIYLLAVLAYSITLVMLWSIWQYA
Nature of the assay: Binding affinity to 5-HT3R (unknown origin). An outline of the steps:
as §1

In assay [13] the target is 5-hydroxytryptamine receptor 1D (Homo sapiens, UniProt P28221). Nature of the assay: Binding affinity to 5-HT1DR (unknown origin). In short, it runs like this: as §1
Assay [14] concerns Mus musculus. Nature of the assay: Effect on wild type mouse assessed as time taken for duration of self grooming at 30 mg/kg, ip after 30 mins under 40 lux lighting (reference value: 43.7 +/- 10.8 sec). As to conditions: 0.5 h. The format is functional.
Assay [15] concerns Mus musculus. Nature of the assay: Effect on shank3-/- mouse model of autism spectrum disorder assessed as time taken for duration of self grooming at 30 mg/kg, ip after 30 mins under 40 lux lighting (reference value: 224 +/- 47.4 sec). The format is functional. As to conditions: 0.5 h.

T2 sequence (P34969 whole entry, the tested form may be a part): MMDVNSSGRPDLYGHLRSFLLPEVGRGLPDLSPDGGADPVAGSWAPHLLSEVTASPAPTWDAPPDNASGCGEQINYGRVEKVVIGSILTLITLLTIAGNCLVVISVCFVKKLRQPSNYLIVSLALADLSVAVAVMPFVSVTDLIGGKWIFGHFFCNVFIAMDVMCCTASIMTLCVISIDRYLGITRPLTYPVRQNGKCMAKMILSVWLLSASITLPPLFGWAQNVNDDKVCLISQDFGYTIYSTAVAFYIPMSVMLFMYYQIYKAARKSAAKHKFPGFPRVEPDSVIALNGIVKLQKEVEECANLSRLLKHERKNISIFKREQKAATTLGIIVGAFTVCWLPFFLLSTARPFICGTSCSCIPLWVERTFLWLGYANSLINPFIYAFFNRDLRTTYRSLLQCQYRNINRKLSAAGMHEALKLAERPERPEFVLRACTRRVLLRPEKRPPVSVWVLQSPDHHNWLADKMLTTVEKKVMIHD
Sequence of 5-hydroxytryptamine receptor 1B (P28222 whole entry): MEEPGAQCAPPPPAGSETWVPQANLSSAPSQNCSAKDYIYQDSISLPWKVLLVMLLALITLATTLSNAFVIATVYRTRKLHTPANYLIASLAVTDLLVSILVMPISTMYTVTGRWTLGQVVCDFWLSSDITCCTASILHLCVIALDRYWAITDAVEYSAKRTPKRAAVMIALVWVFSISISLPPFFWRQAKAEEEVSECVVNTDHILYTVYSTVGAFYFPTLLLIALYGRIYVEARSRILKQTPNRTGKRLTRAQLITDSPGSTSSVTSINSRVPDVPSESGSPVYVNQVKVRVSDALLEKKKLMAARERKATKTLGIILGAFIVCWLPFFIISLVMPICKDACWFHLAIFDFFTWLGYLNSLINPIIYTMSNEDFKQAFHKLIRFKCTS
Sequence of 5-hydroxytryptamine receptor 5A (P47898 whole entry): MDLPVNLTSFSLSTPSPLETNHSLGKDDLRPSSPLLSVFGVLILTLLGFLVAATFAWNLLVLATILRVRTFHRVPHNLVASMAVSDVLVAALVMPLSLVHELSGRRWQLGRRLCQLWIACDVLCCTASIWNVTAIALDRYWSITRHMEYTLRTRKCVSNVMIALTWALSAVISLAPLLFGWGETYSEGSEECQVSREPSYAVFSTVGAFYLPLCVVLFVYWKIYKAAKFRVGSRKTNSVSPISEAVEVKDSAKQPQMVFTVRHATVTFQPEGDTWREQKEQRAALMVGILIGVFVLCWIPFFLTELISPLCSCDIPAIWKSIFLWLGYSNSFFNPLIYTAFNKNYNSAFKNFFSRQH
Sequence of 5-hydroxytryptamine receptor 6 (P50406 whole entry): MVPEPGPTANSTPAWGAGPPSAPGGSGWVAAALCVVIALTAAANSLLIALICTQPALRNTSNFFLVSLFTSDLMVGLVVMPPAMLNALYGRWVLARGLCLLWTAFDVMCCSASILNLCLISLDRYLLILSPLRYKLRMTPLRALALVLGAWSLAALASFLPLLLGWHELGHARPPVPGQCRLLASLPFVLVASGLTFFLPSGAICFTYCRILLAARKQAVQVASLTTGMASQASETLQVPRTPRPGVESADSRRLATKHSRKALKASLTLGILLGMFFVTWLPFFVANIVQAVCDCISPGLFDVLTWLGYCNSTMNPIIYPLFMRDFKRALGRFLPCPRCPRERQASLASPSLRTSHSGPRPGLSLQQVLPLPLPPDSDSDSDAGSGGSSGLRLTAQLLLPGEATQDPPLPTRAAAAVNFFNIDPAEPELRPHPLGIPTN
Sequence of 5-hydroxytryptamine receptor 1E (P28566 whole entry): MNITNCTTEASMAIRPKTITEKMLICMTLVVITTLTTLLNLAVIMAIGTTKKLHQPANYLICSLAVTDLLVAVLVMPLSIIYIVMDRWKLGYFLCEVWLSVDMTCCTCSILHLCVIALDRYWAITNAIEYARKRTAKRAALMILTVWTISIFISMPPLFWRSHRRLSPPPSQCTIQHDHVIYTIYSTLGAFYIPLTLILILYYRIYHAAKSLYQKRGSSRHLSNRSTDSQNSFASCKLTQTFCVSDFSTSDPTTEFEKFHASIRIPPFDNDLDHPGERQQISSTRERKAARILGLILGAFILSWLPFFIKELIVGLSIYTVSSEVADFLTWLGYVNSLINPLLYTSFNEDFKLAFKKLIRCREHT
Sequence of 5-hydroxytryptamine receptor 2A (P28223 whole entry): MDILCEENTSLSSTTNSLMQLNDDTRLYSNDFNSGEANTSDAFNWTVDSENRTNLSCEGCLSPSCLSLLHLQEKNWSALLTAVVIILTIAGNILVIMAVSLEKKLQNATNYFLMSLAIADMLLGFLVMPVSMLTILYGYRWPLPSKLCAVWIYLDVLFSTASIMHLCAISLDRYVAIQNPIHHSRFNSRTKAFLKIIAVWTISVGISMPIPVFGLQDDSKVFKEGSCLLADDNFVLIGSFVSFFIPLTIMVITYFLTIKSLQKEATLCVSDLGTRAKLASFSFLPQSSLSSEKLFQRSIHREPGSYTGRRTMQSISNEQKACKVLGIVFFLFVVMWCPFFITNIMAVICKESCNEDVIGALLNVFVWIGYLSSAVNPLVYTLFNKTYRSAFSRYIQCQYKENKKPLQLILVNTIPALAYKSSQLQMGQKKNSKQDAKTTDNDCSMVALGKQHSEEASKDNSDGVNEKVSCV
Sequence of 5-hydroxytryptamine receptor 2B (P41595 whole entry): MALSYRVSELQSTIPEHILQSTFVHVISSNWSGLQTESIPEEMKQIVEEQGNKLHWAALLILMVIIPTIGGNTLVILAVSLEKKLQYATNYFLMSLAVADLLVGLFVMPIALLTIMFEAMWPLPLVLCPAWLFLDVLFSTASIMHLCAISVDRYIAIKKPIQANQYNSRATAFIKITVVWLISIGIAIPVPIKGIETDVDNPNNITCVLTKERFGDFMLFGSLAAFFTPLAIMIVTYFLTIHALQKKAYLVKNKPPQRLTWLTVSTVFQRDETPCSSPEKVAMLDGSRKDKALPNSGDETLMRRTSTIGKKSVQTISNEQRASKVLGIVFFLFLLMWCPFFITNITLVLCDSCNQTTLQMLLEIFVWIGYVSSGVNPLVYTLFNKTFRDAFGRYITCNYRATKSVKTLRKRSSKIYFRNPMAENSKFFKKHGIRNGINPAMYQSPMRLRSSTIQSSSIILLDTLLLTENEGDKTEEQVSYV
Sequence of 5-hydroxytryptamine receptor 1D (P28221 whole entry): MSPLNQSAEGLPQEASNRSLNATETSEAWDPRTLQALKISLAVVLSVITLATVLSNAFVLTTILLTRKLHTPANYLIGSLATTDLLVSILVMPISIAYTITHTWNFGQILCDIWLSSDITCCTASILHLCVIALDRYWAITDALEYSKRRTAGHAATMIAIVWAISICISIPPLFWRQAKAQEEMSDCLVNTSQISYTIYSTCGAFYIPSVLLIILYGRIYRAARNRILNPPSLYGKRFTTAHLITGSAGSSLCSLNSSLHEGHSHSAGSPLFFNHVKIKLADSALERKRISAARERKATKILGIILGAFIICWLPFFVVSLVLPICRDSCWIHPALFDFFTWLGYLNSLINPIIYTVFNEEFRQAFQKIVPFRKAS

Regarding `COc1ccccc1-c1cc(CCN(C)C)ccc1Cl`, the Ki in assay [1] is 380 nM; in assay [2] it was 2200 nM; in assay [3] it was above 10000 nM; in [4], 280 nM; in assay [6], 1000 nM; in assay [7], 250 nM. Moreover, the Ki in assay [8] is 2.5 nM; in [9], 280 nM; in [11], 74 nM; in [12] it was above 10000 nM; in [13], 86 nM. Further, the EC50 came to 56 nM in [5] (read-out: EC50) and 84 nM in [10].
Consider `CC1CCN(CC[C@H]2CCCN2S(=O)(=O)c2cccc(O)c2)CC1`, for which the Time in the assay on Mus musculus [14] was determined as 29.3 s; with Mus musculus [15], 181 s.
Take `CCCN(CCC)CCc1ccc(Cl)c(-c2ccccc2OC)c1`: the Ki in assay [1] was 2900 nM; in [2], above 10000 nM; in [3], above 10000 nM; in [4] it was 230 nM; in [6] it was above 10000 nM; in [7], 1200 nM. Also, the Ki was 20 nM in [8]; 65 nM in assay [9]; 160 nM in assay [11]; above 10000 nM in assay [12]; 38 nM in assay [13]. In addition, the EC50 result was “Not Active” in assay [5] (hek293) and 1400 nM in assay [10].
